Series [1] has as its target T1, Gonadotropin-releasing hormone receptor (Homo sapiens) (UniProt P30968).
T1 sequence (whole entry): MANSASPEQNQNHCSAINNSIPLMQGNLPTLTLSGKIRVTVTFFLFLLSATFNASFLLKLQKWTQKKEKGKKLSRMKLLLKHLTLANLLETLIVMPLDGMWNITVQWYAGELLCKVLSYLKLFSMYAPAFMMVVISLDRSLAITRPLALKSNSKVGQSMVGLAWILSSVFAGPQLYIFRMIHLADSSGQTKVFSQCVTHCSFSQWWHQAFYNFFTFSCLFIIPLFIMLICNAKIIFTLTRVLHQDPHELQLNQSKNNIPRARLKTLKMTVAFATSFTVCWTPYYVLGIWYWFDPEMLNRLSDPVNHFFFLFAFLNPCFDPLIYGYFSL
The experiment in a line: Antagonist activity at human recombinant GnRHR expressed in CHOK1 cells assessed as reduction in luminescence signal at 3 uM by luciferase reporter gene assay. The series is classed as functional, cell-based. The settings on record: CHO-K1. The method, boiled down:
(§1)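 CHO-K1 cells stably expressing human GnRHR plus NFAT-luciferase reporter, grown in DMEM/10% FBS with geneticin, harvested and suspended in DMEM with insulin, apo-transferrin and 3% DMSO (7500 cells/well). Compounds (10 μM to 0.3 nM final, half-log) preincubated 30 min, then GnRH 3 nM final (EC80) for 4 h; luciferase substrate added, 1 h at room temperature in the dark; luminescence read.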
A general note: A reporter such as luciferase makes a cellular process visible.

Series [2] addresses T1, Gonadotropin-releasing hormone receptor (Homo sapiens). The experiment in a line: Antagonist activity at human recombinant GnRHR expressed in CHOK1 cells assessed as reduction in luminescence signal at 10 uM by luciferase reporter gene assay. The settings on record: CHO-K1. The series is classed as functional, cell-based. The method, boiled down: as §1
Series [3] concerns the target T2, Gonadotropin-releasing hormone receptor (Homo sapiens, UniProt P30968).
T2 sequence (P30968 whole entry): T1 sequence (whole entry)
The experiment in a line: Antagonist activity at human recombinant GnRHR expressed in CHOK1 cells assessed as reduction in luminescence signal by luciferase reporter gene assay. The series is classed as functional, cell-based, CHO-K1. The method, boiled down: as §1

The target in series [4] is T2, Gonadotropin-releasing hormone receptor. The experiment in a line: Displacement of [125I]triptorelin from human GnRHR expressed in CHO cells. The series is classed as cell-based. The method, boiled down: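 Membranes from CHO cells stably expressing human GnRHR (20 μg protein) in 50 mM Tris-HCl pH 7.4, 2 mM MgCl2, 0.1% BSA, with 30,000 cpm [125I]triptorelin and five competitor concentrations, 45 min at 22 °C. Nonspecific binding was set with 1 μM ganirelix. Samples were filtered on PEI-soaked GF/B and counted by gamma counter.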
On the technique in general: Loss of bound radioactivity is the signal in a displacement assay; it reports binding, not function.

A short description of series [5]: Cytotoxicity against human GnRHR expressing CHO cells assessed as cell viability at 10 uM after 4 hrs. The class given is cell-based, Cricetulus griseus. The settings on record: chinese hamster, read-out: Activity. The method, boiled down: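 CHO cells with human GnRHR and luciferase reporter, plated in assay medium with or without 10 μM compound, 4 h at 37 °C. Cells were then trypsinised and suspended in PBS, mixed 1:1 with 0.8% trypan blue, and live cells were counted by hemocytometer.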

As to `CCNC(=O)Nc1ccc(-c2nc3n(Cc4c(F)cccc4F)cc(C(=O)OCC)c(=O)n3c2CN(CC(=O)N[C@@H](C)C(=O)NCC#Cc2ccccc2)Cc2ccccc2)cc1`, the Efficacy came out at 63% in series [1] and 61% in series [2]. For the same compound, the IC50 (as a rule, the concentration that gives 50% inhibition) in series [3] stood at 1100 nM. Moreover, the inhibition constant (Ki) – broadly, a dissociation constant, usually derived from enzyme kinetics or from competition with a known ligand – in series [4] amounted to 1600 nM.
Taken in the same sequence, the figures for `CCNC(=O)Nc1ccc(-c2nc3n(Cc4c(F)cccc4F)cc(C(=O)OCC)c(=O)n3c2CN(CC(=O)NCCCCCC(=O)NCC#Cc2ccccc2)Cc2ccccc2)cc1` were 97%, 99%, 440 nM and 380 nM.
On to `CCNC(=O)Nc1ccc(-c2nc3n(Cc4c(F)cccc4F)cc(C(=O)OCC)c(=O)n3c2CN(CC(=O)N[C@@H](C)C(=O)NCC#Cc2cccc(C#CCNC(=O)[C@H](C)NC(=O)CN(Cc3ccccc3)Cc3c(-c4ccc(NC(=O)NCC)cc4)nc4n(Cc5c(F)cccc5F)cc(C(=O)OCC)c(=O)n34)c2)Cc2ccccc2)cc1`, for which the Efficacy in series [1] worked out at 18%; in series [2], 14%. This compound had a Ki in series [4] of 5300 nM.
As to `CCNC(=O)Nc1ccc(-c2nc3n(Cc4c(F)cccc4F)cc(C(=O)OCC)c(=O)n3c2CN(CC(=O)NCC(=O)NCC#Cc2ccc(C#CCNC(=O)CNC(=O)CN(Cc3ccccc3)Cc3c(-c4ccc(NC(=O)NCC)cc4)nc4n(Cc5c(F)cccc5F)cc(C(=O)OCC)c(=O)n34)cc2)Cc2ccccc2)cc1`, the Efficacy amounted to 34% in series [1] and 59% in series [2]. This compound also yielded a Ki in series [4] of 530 nM.
In the case of `CCNC(=O)Nc1ccc(-c2nc3n(Cc4c(F)cccc4F)cc(C(=O)OCC)c(=O)n3c2CN(CC(=O)NCCCC(=O)NCC#Cc2ccccc2)Cc2ccccc2)cc1`, the viability at 4 h, 10 µM in series [5] came out at 95%. The Efficacy in series [1] turned out to be 97%; in series [2] it was 96%. Also, the IC50 in series [3] was determined as 680 nM. The inhibition constant Ki in series [4] is 580 nM.
In the case of `CCNC(=O)Nc1ccc(-c2nc3n(Cc4c(F)cccc4F)cc(C(=O)OCC)c(=O)n3c2CN(CC(=O)N[C@H](C(=O)NCC#Cc2ccccc2)C(C)C)Cc2ccccc2)cc1`, the results for the Efficacy in series [1] and in series [2] were 64% and 60%, respectively. In addition, the half-inhibitory concentration (IC50) in series [3] was found to be 520 nM. In series [4], this compound showed an inhibition constant (Ki) of 770 nM.
With `CCNC(=O)Nc1ccc(-c2nc3n(Cc4c(F)cccc4F)cc(C(=O)OCC)c(=O)n3c2CN(CC(=O)NCCCCCC(=O)NCC#Cc2ccc(C#CCNC(=O)CCCCCNC(=O)CN(Cc3ccccc3)Cc3c(-c4ccc(NC(=O)NCC)cc4)nc4n(Cc5c(F)cccc5F)cc(C(=O)OCC)c(=O)n34)cc2)Cc2ccccc2)cc1`, the Efficacy was 54% in series [1] and 67% in series [2]. The inhibitory constant (Ki) in series [4] was 620 nM.
With `CCNC(=O)Nc1ccc(-c2nc3n(Cc4c(F)cccc4F)cc(C(=O)OCC)c(=O)n3c2CN(CC(=O)NCCCC(=O)NCC#Cc2ccc(C#CCNC(=O)CCCNC(=O)CN(Cc3ccccc3)Cc3c(-c4ccc(NC(=O)NCC)cc4)nc4n(Cc5c(F)cccc5F)cc(C(=O)OCC)c(=O)n34)cc2)Cc2ccccc2)cc1`, in series [5], the viability at 4 h, 10 µM is 95%. Moreover, the figures for the Efficacy in series [1] and in series [2] were 68% and 85%, respectively. The same compound displayed a Ki in series [4] of 600 nM.
For `CCNC(=O)Nc1ccc(-c2nc3n(Cc4c(F)cccc4F)cc(C(=O)OCC)c(=O)n3c2CN(CC(=O)N[C@H](C(=O)NCC#Cc2ccc(C#CCNC(=O)[C@@H](NC(=O)CN(Cc3ccccc3)Cc3c(-c4ccc(NC(=O)NCC)cc4)nc4n(Cc5c(F)cccc5F)cc(C(=O)OCC)c(=O)n34)C(C)C)cc2)C(C)C)Cc2ccccc2)cc1`, the figures for the Efficacy in series [1] and in series [2] were 31% and 34%, respectively. In series [4], this compound returned a Ki of 720 nM.
`CCNC(=O)Nc1ccc(-c2nc3n(Cc4c(F)cccc4F)cc(C(=O)OCC)c(=O)n3c2CN(CC(=O)NCC(=O)NCC#Cc2ccccc2)Cc2ccccc2)cc1`: the Efficacy in series [1] was found to be 92%; in series [2], 95%. Further, the 50% inhibitory concentration (IC50) in series [3] was found to be 460 nM. The compound also came in with an inhibition constant Ki in series [4] of 170 nM.
As to `CCNC(=O)Nc1ccc(-c2nc3n(Cc4c(F)cccc4F)cc(C(=O)OCC)c(=O)n3c2CN(CC(=O)N2CCC[C@H]2C(=O)NCC#Cc2ccc(C#CCNC(=O)[C@@H]3CCCN3C(=O)CN(Cc3ccccc3)Cc3c(-c4ccc(NC(=O)NCC)cc4)nc4n(Cc5c(F)cccc5F)cc(C(=O)OCC)c(=O)n34)cc2)Cc2ccccc2)cc1`, the Efficacy stood at 46% in series [1] and 65% in series [2]. In series [4], this compound had an inhibition constant Ki of 740 nM.
The corresponding values for `CCNC(=O)Nc1ccc(-c2nc3n(Cc4c(F)cccc4F)cc(C(=O)OCC)c(=O)n3c2CN(CC(=O)N2CCC(C(=O)NCC#Cc3cccc(C#CCNC(=O)C4CCN(C(=O)CN(Cc5ccccc5)Cc5c(-c6ccc(NC(=O)NCC)cc6)nc6n(Cc7c(F)cccc7F)cc(C(=O)OCC)c(=O)n56)CC4)c3)CC2)Cc2ccccc2)cc1` are 68%, 86% and 400 nM.
As to `CCNC(=O)Nc1ccc(-c2nc3n(Cc4c(F)cccc4F)cc(C(=O)OCC)c(=O)n3c2CN(CC(=O)N2CCC(C(=O)NCC#Cc3ccc(C#CCNC(=O)C4CCN(C(=O)CN(Cc5ccccc5)Cc5c(-c6ccc(NC(=O)NCC)cc6)nc6n(Cc7c(F)cccc7F)cc(C(=O)OCC)c(=O)n56)CC4)cc3)CC2)Cc2ccccc2)cc1`, the Efficacy in series [1] was determined as 35%; in series [2], 48%. Further, the Ki in series [4] came to 510 nM.
Regarding `CCNC(=O)Nc1ccc(-c2nc3n(Cc4c(F)cccc4F)cc(C(=O)OCC)c(=O)n3c2CN(CC(=O)N[C@@H](C)C(=O)NCC#Cc2ccc(C#CCNC(=O)[C@H](C)NC(=O)CN(Cc3ccccc3)Cc3c(-c4ccc(NC(=O)NCC)cc4)nc4n(Cc5c(F)cccc5F)cc(C(=O)OCC)c(=O)n34)cc2)Cc2ccccc2)cc1`, the Efficacy was 42% in series [1] and 52% in series [2]. Also, the Ki in series [4] came out at 480 nM.
Taken in the same sequence, the figures for `CCNC(=O)Nc1ccc(-c2nc3n(Cc4c(F)cccc4F)cc(C(=O)OCC)c(=O)n3c2CN(CC(=O)NCC(=O)NCC#Cc2cccc(C#CCNC(=O)CNC(=O)CN(Cc3ccccc3)Cc3c(-c4ccc(NC(=O)NCC)cc4)nc4n(Cc5c(F)cccc5F)cc(C(=O)OCC)c(=O)n34)c2)Cc2ccccc2)cc1` were 20%, 9% and 1100 nM.
In the case of `CCNC(=O)Nc1ccc(-c2nc3n(Cc4c(F)cccc4F)cc(C(=O)OCC)c(=O)n3c2CN(CC(=O)N2CCC[C@H]2C(=O)NCC#Cc2ccccc2)Cc2ccccc2)cc1`, the Efficacy in series [1] is 87%; in series [2] it was 89%. Also, in series [3], the concentration for half-maximal inhibition (IC50) was 560 nM. The compound also gave a Ki in series [4] of 260 nM.
The corresponding values for `CCNC(=O)Nc1ccc(-c2nc3n(Cc4c(F)cccc4F)cc(C(=O)OCC)c(=O)n3c2CN(CC(=O)N2CCC(C(=O)NCC#Cc3ccccc3)CC2)Cc2ccccc2)cc1` are 83%, 82%, 460 nM and 140 nM.
For `CCNC(=O)Nc1ccc(-c2nc3n(Cc4c(F)cccc4F)cc(C(=O)OCC)c(=O)n3c2CN(CC(=O)N2CCC[C@H]2C(=O)NCC#Cc2cccc(C#CCNC(=O)[C@@H]3CCCN3C(=O)CN(Cc3ccccc3)Cc3c(-c4ccc(NC(=O)NCC)cc4)nc4n(Cc5c(F)cccc5F)cc(C(=O)OCC)c(=O)n34)c2)Cc2ccccc2)cc1`, the results for the Efficacy in series [1] and in series [2] were 31% and 67%, respectively. Further, affinity in series [4] was put at a Ki of 930 nM.
With `CCNC(=O)Nc1ccc(-c2nc3n(Cc4c(F)cccc4F)cc(C(=O)OCC)c(=O)n3c2CN(CC(=O)NCCCC(=O)NCC#Cc2cccc(C#CCNC(=O)CCCNC(=O)CN(Cc3ccccc3)Cc3c(-c4ccc(NC(=O)NCC)cc4)nc4n(Cc5c(F)cccc5F)cc(C(=O)OCC)c(=O)n34)c2)Cc2ccccc2)cc1`, the Efficacy in series [1] was found to be 40%; in series [2], 57%. Besides, in series [4], the Ki turned out to be 820 nM.
Taken in the same sequence, the figures for `CCNC(=O)Nc1ccc(-c2nc3n(Cc4c(F)cccc4F)cc(C(=O)OCC)c(=O)n3c2CN(CC(=O)NCCCCCC(=O)NCC#Cc2cccc(C#CCNC(=O)CCCCCNC(=O)CN(Cc3ccccc3)Cc3c(-c4ccc(NC(=O)NCC)cc4)nc4n(Cc5c(F)cccc5F)cc(C(=O)OCC)c(=O)n34)c2)Cc2ccccc2)cc1` were 44%, 58% and 930 nM.
Taken in the same sequence, the figures for `CCNC(=O)Nc1ccc(-c2nc3n(Cc4c(F)cccc4F)cc(C(=O)OCC)c(=O)n3c2CN(CC(=O)N[C@H](C(=O)NCC#Cc2cccc(C#CCNC(=O)[C@@H](NC(=O)CN(Cc3ccccc3)Cc3c(-c4ccc(NC(=O)NCC)cc4)nc4n(Cc5c(F)cccc5F)cc(C(=O)OCC)c(=O)n34)C(C)C)c2)C(C)C)Cc2ccccc2)cc1` were 28%, 43% and 2200 nM.
